# Experiments:
# Type in all cases: functional
# Klebsiella pneumoniae = assay: In vitro minimum inhibitory concentration against gram-negative Kp, Klebsiella pneumoniae B54.
# Outline: (§1)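 Two-fold agar dilution on Sensitivity Disk Agar-N (Japan Society of Chemotherapy method). Overnight broth cultures diluted in buffered saline with 0.01% gelatin to about 10⁶ CFU/mL. One loopful (5 μL/spot) inoculated onto plates containing graded agent concentrations. Incubation 37 °C, 18 h. MIC = lowest concentration inhibiting visible growth.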
# Mus musculus [1] = organism: Mus musculus; assay: Compound was tested for oral efficacy on systemic infections caused by Escherichia coli KC-14 in mice
# Outline: (§2)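 Male ddY mice (25 g) infected intraperitoneally with 0.5 mL overnight brain heart infusion culture diluted in 5% gastric mucin, about 35 to 500 times the LD50. Compound given orally 1 h post-infection, as 1% aqueous gum arabic suspension or distilled water solution. Four dose groups of five mice. Survival followed daily for 7 days; ED50 by Weil method.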
# Staphylococcus aureus [2] = assay: In vitro minimum inhibitory concentration against gram-positive Sa (I), Staphylococcus aureus IID803.; outline: as §1
# Mus musculus [3] = organism: Mus musculus; assay: Compound was tested for oral efficacy on systemic infections caused by Staphylococcus aureus IID803 in mice; outline: as §2
# Staphylococcus aureus [4] = assay: In vitro minimum inhibitory concentration against gram-positive Sa (F), Staphylococcus aureus FDA 209P JC-1.; outline: as §1
# [5] = test system: Staphylococcus epidermidis; assay: In vitro minimum inhibitory concentration against gram-positive Se, Staphylococcus epidermidis IAM 1296.; outline: as §1
# Mus musculus [6] = organism: Mus musculus; assay: Compound was tested for oral efficacy on systemic infections caused by Escherichia coli KC-14 in mice.; outline: as §2
# Mus musculus [7] = organism: Mus musculus; assay: Compound was tested for oral efficacy on systemic infections caused by Staphylococcus aureus IID803 in mice.; outline: as §2
# Escherichia coli [8] = assay: Compound was tested for in vitro antibacterial activity (minimum inhibition concentration) against gram-negative Ec(K), Escherichia coli KC-14.
# Outline: as §1, with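 “10⁶ CFU/mL; one” for “10⁶ CFU/mL. One”, “plates with” for “plates containing”, “18 h;” for “18 h.”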
# Escherichia coli [9] = assay: Compound was tested for in vitro antibacterial activity (minimum inhibition concentration) against gram-negative Ec(K), Escherichia coli KC-14; outline: as §1
SMILES,MIC (Klebsiella pneumoniae),ED50 (Mus musculus [1]),MIC (Staphylococcus aureus [2]),ED50 (Mus musculus [3]),MIC (Staphylococcus aureus [4]),further results
CN1Cc2csc3c(C(=O)O)c(=O)c4cc(F)c(N5CCNCC5)c1c4n23,0.025 µg/mL,> 2 mg/kg,–,–,–,–
CN1Cc2csc3c(C(=O)O)c(=O)c4cc(F)c(N5CCC(N)C5)c1c4n23 (centres undefined),0.025 µg/mL,> 2 mg/kg,–,–,–,–
CN1Cc2csc3c(C(=O)O)c(=O)c4cc(F)c(N5CCSCC5)c1c4n23,–,–,0.0125 µg/mL,> 12 mg/kg,0.025 µg/mL,MIC [5]: 0.025 µg/mL
CN1Cc2csc3c(C(=O)O)c(=O)c4cc(F)c(N5CCCC5)c1c4n23,–,–,–,–,–,ED50 (Mus musculus [6]): > 2 mg/kg
CNCC1CCN(c2c(F)cc3c(=O)c(C(=O)O)c4scc5n4c3c2N(C)C5)C1 (centres undefined),0.025 µg/mL,–,–,> 12 mg/kg,–,–
CC1CN(c2c(F)cc3c(=O)c(C(=O)O)c4scc5n4c3c2N(C)C5)CCN1C (centres undefined),–,2 mg/kg,–,–,–,ED50 (Mus musculus [7]): 3 mg/kg
CCC1CN(c2c(F)cc3c(=O)c(C(=O)O)c4scc5n4c3c2N(C)C5)CCN1C (centres undefined),–,–,0.05 µg/mL,–,0.05 µg/mL,–
C[C@@H]1CN(c2c(F)cc3c(=O)c(C(=O)O)c4scc5n4c3c2N(C)C5)C[C@H](C)N1C,–,2 mg/kg,–,–,0.025 µg/mL,ED50 (Mus musculus [7]): 2 mg/kg
C[C@@H]1CN(c2c(F)cc3c(=O)c(C(=O)O)c4scc5n4c3c2N(C)C5)C[C@H](C)N1,–,> 2 mg/kg,0.05 µg/mL,–,0.05 µg/mL,MIC (Escherichia coli [8]): 0.05 µg/mL
CN1Cc2csc3c(C(=O)O)c(=O)c4cc(F)c(N5CCC(O)C5)c1c4n23 (centres undefined),–,–,–,> 12 mg/kg,–,–
CCN1CCN(c2c(F)cc3c(=O)c(C(=O)O)c4scc5n4c3c2N(C)C5)CC1,0.05 µg/mL,–,0.05 µg/mL,3 mg/kg,–,MIC (Escherichia coli [8]): 0.05 µg/mL; ED50 (Mus musculus [6]): 1 mg/kg
CCN1[C@H](C)CN(c2c(F)cc3c(=O)c(C(=O)O)c4scc5n4c3c2N(C)C5)C[C@@H]1C.Cl,–,–,0.05 µg/mL,–,0.05 µg/mL,–
CCC1CN(c2c(F)cc3c(=O)c(C(=O)O)c4scc5n4c3c2N(C)C5)CCN1.Cl (centres undefined),–,–,0.05 µg/mL,–,0.05 µg/mL,–
CCNCC1CCN(c2c(F)cc3c(=O)c(C(=O)O)c4scc5n4c3c2N(C)C5)C1.Cl (centres undefined),0.05 µg/mL,–,–,> 12 mg/kg,–,–
CC1CN(c2c(F)cc3c(=O)c(C(=O)O)c4scc5n4c3c2N(C)C5)CCN1.Cl (centres undefined),–,> 2 mg/kg,–,–,–,–
CN1CCN(c2c(F)cc3c(=O)c(C(=O)O)c4scc5n4c3c2N(C)C5)CC1,0.05 µg/mL,–,0.05 µg/mL,3 mg/kg,–,MIC (Escherichia coli [9]): 0.05 µg/mL; ED50 (Mus musculus [6]): 1 mg/kg
CN1Cc2csc3c(C(=O)O)c(=O)c4cc(F)c(N5CCOCC5)c1c4n23,0.05 µg/mL,–,–,> 12 mg/kg,–,–
CC1COc2c(N3CCN(C)CC3)c(F)cc3c(=O)c(C(=O)O)cn1c23 (centres undefined) [OFLOXACIN],–,1 mg/kg,–,11 mg/kg,–,–
